According to ChEMBL document CHEMBL1795205, “The new 5- or 6-azapyrimidine and cyanuric acid derivatives of l-ascorbic acid bearing the free C-5 hydroxy or C-4 amino group at the ethylenic spacer: CD-spectral absolute configuration determination and biological activity evaluations” (Eur J Med Chem, 2011):
pIC50: −log10 of the molar value.

How the values were obtained:
SW-620 [1] = assay: Induction of cell cycle arrest in human SW620 cells assessed as accumulation at G1 phase at 1 uM after 24 hrs by flow cytometry (reference value: 51.6 +/- 0.07%); format: functional
SW-620 [2] = assay: Induction of cell cycle arrest in human SW620 cells assessed as accumulation at G2/M phase at 1 uM after 24 hrs by flow cytometry (reference value: 10.7 +/- 0.07%); format: functional
SW-620 [3] = assay: Induction of cell cycle arrest in human SW620 cells assessed as accumulation at S phase at 1 uM after 24 hrs by flow cytometry (reference value: 37.7 +/- 0.01%); format: functional
SW-620 [4] = assay: Induction of cell cycle arrest in human SW620 cells assessed as accumulation at subG1 phase at 1 uM after 24 hrs by flow cytometry (reference value: 0.37 +/- 0.36%); format: functional
SW-620 [5] = assay: Induction of cell cycle arrest in human SW620 cells assessed as accumulation at G1 phase at 5 uM after 24 hrs by flow cytometry (reference value: 51.6 +/- 0.07%); format: functional
SW-620 [6] = assay: Induction of cell cycle arrest in human SW620 cells assessed as accumulation at G2/M phase at 5 uM after 24 hrs by flow cytometry (reference value: 10.7 +/- 0.07%); format: functional
SW-620 [7] = assay: Induction of cell cycle arrest in human SW620 cells assessed as accumulation at subG1 phase at 5 uM after 24 hrs by flow cytometry (reference value: 0.37 +/- 0.36%); format: functional
SW-620 [8] = assay: Induction of cell cycle arrest in human SW620 cells assessed as accumulation at G1 phase at 1 uM after 48 hrs by flow cytometry (reference value: 46.6 +/- 4.88%); format: functional
SW-620 [9] = assay: Induction of cell cycle arrest in human SW620 cells assessed as accumulation at G2/M phase at 1 uM after 48 hrs by flow cytometry (reference value: 11.9 +/- 2.33%); format: functional
SW-620 [10] = assay: Induction of cell cycle arrest in human SW620 cells assessed as accumulation at S phase at 1 uM after 48 hrs by flow cytometry (reference value: 41.7 +/- 2.47%); format: functional
SW-620 [11] = assay: Induction of cell cycle arrest in human SW620 cells assessed as accumulation at subG1 phase at 1 uM after 48 hrs by flow cytometry (reference value: 0.18 +/- 0.036%); format: functional
SW-620 [12] = assay: Induction of cell cycle arrest in human SW620 cells assessed as accumulation at G2/M phase at 5 uM after 48 hrs by flow cytometry (reference value: 11.9 +/- 2.33%); format: functional
HeLa [13] = assay: Induction of cell cycle arrest in human HeLa cells assessed as accumulation at G1 phase at 1 uM after 24 hrs by flow cytometry relative to control; format: functional
How it was run: (§1)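 Cells were seeded at 3×10⁵ per well in 6-well plates and treated after overnight incubation for 24 and 48 h. They were trypsinized, washed three times in PBS, fixed in cold ethanol and stored at −20 °C. Pellets were washed twice in PBS and treated with RNase A at 37 °C for 15 min, then stained with PI for 30 min in the dark. DNA content was measured by flow cytometry.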

HeLa [14] = assay: Induction of cell cycle arrest in human HeLa cells assessed as accumulation at G2/M phase at 1 uM after 24 hrs by flow cytometry relative to control; format: functional; how it was run: as §1
HeLa [15] = assay: Induction of cell cycle arrest in human HeLa cells assessed as accumulation at S phase at 1 uM after 24 hrs by flow cytometry relative to control; format: functional; how it was run: as §1
HeLa [16] = assay: Induction of cell cycle arrest in human HeLa cells assessed as accumulation at subG1 phase at 1 uM after 24 hrs by flow cytometry relative to control; format: functional; how it was run: as §1
HeLa [17] = assay: Induction of cell cycle arrest in human HeLa cells assessed as accumulation at G1 phase at 5 uM after 24 hrs by flow cytometry relative to control; format: functional; how it was run: as §1
HeLa [18] = assay: Induction of cell cycle arrest in human HeLa cells assessed as accumulation at G2/M phase at 5 uM after 24 hrs by flow cytometry relative to control; format: functional; how it was run: as §1
HeLa [19] = assay: Induction of cell cycle arrest in human HeLa cells assessed as accumulation at G2/M phase at 5 uM after 48 hrs by flow cytometry relative to control; format: functional; how it was run: as §1
HeLa [20] = assay: Induction of cell cycle arrest in human HeLa cells assessed as accumulation at S phase at 5 uM after 48 hrs by flow cytometry relative to control; format: functional; how it was run: as §1
HeLa [21] = assay: Cytostatic activity against human HeLa cells assessed as inhibition of cell proliferation after 72 hrs by MTT assay; format: functional, cell-based
How it was run: (§2)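 Monolayer cells grown in DMEM with 10% FBS were seeded on day 0 at 3000–6000 cells/well, set by each line's doubling time. Agents were added the next step in five 10-fold dilutions (0.01–100) for 72 h, with DMSO ≤0.1% and a solvent control. MTT absorbance was converted to percentage growth versus untreated wells on the same plate. Where all PGs exceeded 50, the top concentration was reported as ">". ANOVA/Tukey, p<0.05.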

HepG2 = assay: Cytostatic activity against human HepG2 cells assessed as inhibition of cell proliferation after 72 hrs by MTT assay; format: functional, cell-based; details: HepG2, 72 h; how it was run: as §2
MIA PaCa-2 [22] = assay: Cytostatic activity against human MIAPaCa2 cells assessed as inhibition of cell proliferation after 72 hrs by MTT assay; format: functional, cell-based; details: MIA PaCa-2, 72 h; how it was run: as §2
WI-38 = assay: Cytotoxicity against human WI38 cells assessed as inhibition of cell proliferation after 72 hrs by MTT assay; format: cell-based; details: WI-38, 72 h; how it was run: as §2
MIA PaCa-2 [23] = assay: Induction of cell cycle arrest in human MIAPaCa2 cells assessed as accumulation at G2/M phase at 1 uM after 24 hrs by flow cytometry (reference value: 10.3 +/- 0.07%); format: functional
MIA PaCa-2 [24] = assay: Induction of cell cycle arrest in human MIAPaCa2 cells assessed as accumulation at S phase at 1 uM after 24 hrs by flow cytometry (reference value: 34.3 +/- 0.07%); format: functional
MIA PaCa-2 [25] = assay: Induction of cell cycle arrest in human MIAPaCa2 cells assessed as accumulation at G1 phase at 5 uM after 24 hrs by flow cytometry (reference value: 55.4 +/- 0.01%); format: functional
MIA PaCa-2 [26] = assay: Induction of cell cycle arrest in human MIAPaCa2 cells assessed as accumulation at S phase at 5 uM after 24 hrs by flow cytometry (reference value: 34.3 +/- 0.07%); format: functional
MIA PaCa-2 [27] = assay: Induction of cell cycle arrest in human MIAPaCa2 cells assessed as accumulation at subG1 phase at 5 uM after 24 hrs by flow cytometry (reference value: 0.32 +/- 0.009%); format: functional
MIA PaCa-2 [28] = assay: Induction of cell cycle arrest in human MIAPaCa2 cells assessed as accumulation at G1 phase at 1 uM after 48 hrs by flow cytometry (reference value: 44.7 +/- 7.21%); format: functional
MIA PaCa-2 [29] = assay: Induction of cell cycle arrest in human MIAPaCa2 cells assessed as accumulation at G2/M phase at 1 uM after 48 hrs by flow cytometry (reference value: 9.35 +/- 0.92%); format: functional
MIA PaCa-2 [30] = assay: Induction of cell cycle arrest in human MIAPaCa2 cells assessed as accumulation at S phase at 1 uM after 48 hrs by flow cytometry (reference value: 46 +/- 8.13%); format: functional

pIC50 (HeLa [21]): 5.23
pIC50 (HepG2): 5.57
pIC50 (MIA PaCa-2 [22]): 6.04
SMILES: Nc1ncn(C/C=C2\OC(=O)C(OCc3ccccc3)=C2OCc2ccccc2)c(=O)n1
Activity (SW-620 [1]): 41.3%
Activity (SW-620 [2]): 8.15%
Activity (SW-620 [3]): 50.5%
Activity (SW-620 [4]): 0.56%
Activity (SW-620 [5]): 24.1%
Activity (SW-620 [6]): 17.7%
Activity (SW-620 [7]): 0.2%
Activity (SW-620 [8]): 23.2%
Activity (SW-620 [9]): 17.9%
Activity (SW-620 [10]): 58.9%
Activity (SW-620 [11]): 0.05%
Activity (SW-620 [12]): 9.2%
Activity (HeLa [13]): 29.4%
Activity (HeLa [14]): 11.9%
Activity (HeLa [15]): 58.8%
Activity (HeLa [16]): 0%
Activity (HeLa [17]): 16.5%
Activity (HeLa [18]): 11.5%
Activity (HeLa [19]): 13.9%
Activity (HeLa [20]): 62.3%
pIC50 (WI-38): 5.33
Activity (MIA PaCa-2 [23]): 14.9%
Activity (MIA PaCa-2 [24]): 29.5%
Activity (MIA PaCa-2 [25]): 35.6%
Activity (MIA PaCa-2 [26]): 57.4%
Activity (MIA PaCa-2 [27]): 0.21%
Activity (MIA PaCa-2 [28]): 22.9%
Activity (MIA PaCa-2 [29]): 12.9%
Activity (MIA PaCa-2 [30]): 64.2%
